High-throughput results (PubChem)
In the library only some 3.5% were active in any assay of this set; here they are far more common.
RGS4 act: RGS4 potentiators or activators, primary screen, cell-based, HEK293 M3R inducible RGS4, calcium flux | carbachol calcium flux Fluo4; hits give low values | B-score at 10 µM | 310,000 compounds, 0.92% hits | AID 463111, 2010;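 active = B-score of the integrated calcium signal more than 4 SD below the library mean, with starting fluorescence not abnormally high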;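 note: negative B-score means reduced calcium response which marks RGS4 activation or potentiation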
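System: HEK293 FlpIn-TREx cells, stable M3R, doxycycline-inducible RGS4. Timing: overnight RGS4 induction, 30 min dye load 37 °C, 20 min compound RT. Also added: carbachol, ECmax concentration. Measured by: Fluo4 fluorescence kinetic imaging of calcium. Evaluation: integrated calcium ratio converted to B score.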
MrgX1 antag: antagonists of human MrgX1 receptor, primary screen, HEK293 cells, Fluo-4 calcium flux. BAM8-22 antagonism; hits give low values. 310,000 compounds, 1.3% hits. B-score at 10 µM;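 active = calcium-response B-score plate-corrected more than 3 library SD below zero, starting fluorescence within 5 deviations, no agonist response on first addition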;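 note: peak minus trough fluorescence over baseline after final BAM8-22 challenge near maximal dose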
Target sequence (Q96LB2 whole entry, looked up): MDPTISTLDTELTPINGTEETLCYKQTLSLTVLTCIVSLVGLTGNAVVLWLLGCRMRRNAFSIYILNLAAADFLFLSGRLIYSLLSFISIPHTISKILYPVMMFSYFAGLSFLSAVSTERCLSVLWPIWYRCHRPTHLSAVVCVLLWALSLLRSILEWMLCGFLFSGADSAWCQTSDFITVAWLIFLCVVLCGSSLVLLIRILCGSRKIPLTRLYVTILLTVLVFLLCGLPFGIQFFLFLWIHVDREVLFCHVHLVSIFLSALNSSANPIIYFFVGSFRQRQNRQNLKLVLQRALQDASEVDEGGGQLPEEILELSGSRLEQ
MrgX1 agonist: agonists of human MrgX1 receptor, primary screen, HEK293 cells, Fluo-4 calcium flux; Mas-related G-protein coupled receptor member X1 (Homo sapiens), Q96LB2; Fluo-4 calcium fluorescence, agonist mode; hits give high values; 310,000 compounds, 0.44% hits; B-score at 10 µM;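 active = calcium response B-score plate-corrected fluorescence ratio at least 3 library SD, with starting fluorescence B-score inside 5 SD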
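Assay system: stable human MrgX1 HEK293 cell line. Quantity: 15,000 cells per well. Schedule: cells plated overnight, dye loaded 0.5 h 37 °C, 0.5 h room temperature. Detection: Fluo-4 NW calcium-flux fluorescence, kinetic read. Read-out basis: peak-minus-minimum fluorescence over baseline, converted to B scores. Control set: positive and negative control wells on each plate.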
MrgX1 PAM: positive allosteric modulators of MrgX1, primary screen, HEK293 cells, Fluo-4 calcium flux; 310,000 compounds, 0.63% hits; B-score at 10 µM; Mas-related G-protein coupled receptor member X1 (Homo sapiens), Q96LB2; FDSS; hits give high values; AID 588675, 2011;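 active = plate-corrected calcium response at least 3 library SD above typical, normal starting fluorescence, not activating the receptor alone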;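 note: compound read alongside a low EC10 to EC30 dose of BAM8-22 agonist; peak minus trough fluorescence over baseline measured at the second addition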
RGS4 inh: RGS4 inhibitors, primary screen, cell-based, HEK293 M3R inducible RGS4, calcium flux; Regulator of G-protein signaling 4 (Homo sapiens), P49798; Fluo-4 calcium flux; hits give high values; triggered by carbachol at its EC20; B-score at 10 µM; 310,000 compounds, 0.45% hits; AID 463165, 2010;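 active = B-score, a plate-corrected calcium signal, over three deviations above library mean, with baseline fluorescence within five deviations of library mean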;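 note: RGS4 expression induced by doxycycline in cells with stable M3 receptor; B-score is computed from the integrated fluorescence ratio over baseline after carbachol; higher B-score means a larger calcium signal and so more RGS4 inhibition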
* marks the source's active call; other numbers are inactive results; i = inactive; x = no result given.

SMILES	RGS4 act	MrgX1 antag	MrgX1 agonist	MrgX1 PAM	RGS4 inh
C=CCn1c(SCC(=O)N2CCOCC2)nnc1C(C)NC(=O)c1ccccc1 (configuration not stated)	i	-5.4*	i	i	i
CC(NC(=O)C1CCCCC1)c1ccc2c(c1)OCCO2 (configuration not stated)	i	i	i	i	i
O=C(NNC(=S)NC(=O)c1cccc([N+](=O)[O-])c1)c1ccc(O)cc1	i	i	i	i	i
Cc1ccc(S(=O)(=O)CCC(=O)c2cccc([N+](=O)[O-])c2)cc1	i	i	33*	i	i
Cn1/c(=N\NC(=O)c2ccccc2Cl)sc2ccccc21	i	i	31*	i	i
O=S(=O)(CCSc1ccccn1)c1nc2ccccc2s1	i	i	34*	i	i
CC(=O)COC(=O)C1CC(=O)N(c2ccc(C)c(C)c2)C1 (configuration not stated)	i	i	i	i	i
CCOc1ncccc1C(=O)Nc1cccc(C(=O)Nc2cccc(S(=O)(=O)CCO)c2)c1	i	-5.3*	i	i	i
O=C(c1ccncc1)N1N=C(c2ccc(Br)cc2)CC1c1ccccc1O (configuration not stated)	i	i	i	i	i
Cc1cc2oc(=O)cc(CN3CCc4ccccc43)c2cc1Cl	i	i	54*	i	i
CCOC(=O)Nc1ccc2c(c1)N(C(=O)CCN1CCN(C)CC1)c1ccccc1S2	i	i	i	i	i
N#C/C(=C\c1ccc(Cl)cc1)c1nc2ncccc2[nH]1	i	i	i	19*	i
CC(/C=N/n1c(-c2ccc(C)cc2)n[nH]c1=S)=C\c1ccco1	i	i	i	i	i
COc1cc(C2CC(c3ccccc3)=NN2c2ccccc2)ccc1OCC(=O)O (configuration not stated)	i	i	i	i	i
O=C(Nc1ccc(OCC(F)(F)C(F)F)c(C(F)(F)F)c1)c1ccc(Cl)cc1	-7.8*	i	i	i	i
O=C(NCCN1CCC(Cc2ccccc2)CC1)C1CCN(S(=O)(=O)N2CCC3(CC2)OCCO3)CC1	i	i	i	i	i
S=C(Cc1ccccc1)NCCc1ccccc1	i	i	i	i	i
CN(C)CC/C=C1/c2ccc(F)cc2Sc2ccc(Cl)cc21	-7.8*	i	i	i	i
COc1ccccc1C(=O)N(Cc1ccccc1)c1ccc(C)cc1	i	i	i	i	i
Cc1cccc(C(=O)N[C@H](C(=O)Nc2nc(C)cs2)C(C)C)c1	i	i	i	i	i
Cc1ccc(/C=C2/NC(=O)N(Cc3ccccc3F)C2=O)s1	i	-7.5*	i	i	i
Cn1c(=O)c2c(ncn2CC(=O)N/N=C/C=C/c2ccco2)n(C)c1=O	i	i	i	18*	i
CC1CCN(Cc2cc(=O)oc3cc4c(cc23)CCCC4)CC1	i	i	i	8.5*	i
COc1ccc(OC)c(S(=O)(=O)N2CCC3(CC2)OCCN3S(=O)(=O)c2cccs2)c1	-7.5*	i	i	i	i
COC(=O)c1cc(=O)n(CCc2ccccc2F)c(=Nc2ccc(F)c(Cl)c2)s1	i	i	i	i	i
COCCn1c(Cc2ccccc2)nnc1SCC(=O)N1CCCCC1C (configuration not stated)	i	-8.2*	i	i	i
